12 compounds from ChEMBL document CHEMBL1133688, “Hunting the emesis and efficacy targets of PDE4 inhibitors: identification of the photoaffinity probe 8-(3-azidophenyl)-6- [(4-iodo-1H-1-imidazolyl)methyl]quinoline (APIIMQ)” (J Med Chem, 2000) can be followed below.

In test [1] the target is 3',5'-cyclic-AMP phosphodiesterase 4A (Homo sapiens, UniProt P27815). In words: Inhibition of recombinant human PDE4A expressed in Sf9 cells. The method in brief:
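Inhibition of the purified enzyme's catalytic activity (cAMP hydrolysis) was measured, and IC50 was derived.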

The species named for the next test is Homo sapiens. As to the kind of experiment: Inhibition of LPS-induced TNF-alpha secretion in human whole blood. Format: functional.
The species entered for another test is Cavia porcellus. As to the kind of experiment: Bronchoconstriction effect in ovalbumin-induced guinea pig model. The class given is functional.

Chain of 3',5'-cyclic-AMP phosphodiesterase 4A (P27815 whole entry): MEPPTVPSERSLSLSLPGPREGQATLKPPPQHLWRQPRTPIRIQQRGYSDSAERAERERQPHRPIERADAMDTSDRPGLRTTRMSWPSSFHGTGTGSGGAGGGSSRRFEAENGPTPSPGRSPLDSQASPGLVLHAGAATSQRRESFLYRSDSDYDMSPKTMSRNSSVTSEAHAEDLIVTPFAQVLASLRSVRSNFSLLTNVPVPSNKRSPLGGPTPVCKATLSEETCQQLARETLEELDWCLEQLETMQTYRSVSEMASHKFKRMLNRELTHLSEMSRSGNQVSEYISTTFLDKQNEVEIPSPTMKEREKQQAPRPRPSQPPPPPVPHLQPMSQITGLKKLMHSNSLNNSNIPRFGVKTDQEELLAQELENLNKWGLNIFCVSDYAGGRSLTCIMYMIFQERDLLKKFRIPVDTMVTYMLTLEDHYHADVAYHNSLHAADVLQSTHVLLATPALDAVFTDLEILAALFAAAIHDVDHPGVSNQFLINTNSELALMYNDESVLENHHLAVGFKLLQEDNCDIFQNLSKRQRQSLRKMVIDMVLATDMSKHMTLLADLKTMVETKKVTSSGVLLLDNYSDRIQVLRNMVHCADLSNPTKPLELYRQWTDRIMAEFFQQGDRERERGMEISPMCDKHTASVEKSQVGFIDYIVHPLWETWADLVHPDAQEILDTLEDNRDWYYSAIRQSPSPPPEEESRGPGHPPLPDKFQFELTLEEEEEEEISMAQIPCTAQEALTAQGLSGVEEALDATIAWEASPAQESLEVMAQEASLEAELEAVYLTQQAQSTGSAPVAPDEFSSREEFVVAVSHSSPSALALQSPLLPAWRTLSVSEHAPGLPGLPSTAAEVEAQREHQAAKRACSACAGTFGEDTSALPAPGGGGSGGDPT

Consider `O=C(c1ccccc1)c1cc(-c2cccc(I)c2)c2ncccc2c1`, for which the IC50 in test [1] is 15 nM.

With `[N-]=[N+]=Nc1cc(-c2cccc(I)c2)c2ncccc2c1`, in test [1], the IC50 came to 28 nM.

On to `COc1ccc(C2CC(=O)N(Cc3cc(I)cc(C4(C(F)(F)F)N=N4)c3)C2)cc1OC1CCCC1` (centres undefined), for which the IC50 in test [1] was 35 nM.

As for `[N-]=[N+]=Nc1ccc(I)c(-c2cc(Cc3ccncc3)cc3cccnc23)c1`, the IC50 in test [1] amounted to 3.3 nM.

As for `O=[N+]([O-])c1cccc(-c2cc(Cc3ccncc3)cc3cccnc23)c1`, in test [1], the IC50 was found to be 0.07 nM.

As for `[N-]=[N+]=Nc1cccc(-c2cc(I)cc3cccnc23)c1`, in test [1], the IC50 was 2.7 nM.

For the compound `O=c1c2c(ncn2Cc2ccccc2)c2cccnc2n1-c1ccccc1`, in test [1], the IC50 came out at 0.6 nM.

Take `[N-]=[N+]=Nc1cccc(-c2cc(Cc3ccncc3)cc3cccnc23)c1`: the IC50 in test [1] came to 0.2 nM.

`O=c1c2c(ncn2Cc2cc(I)cc(C3(C(F)(F)F)N=N3)c2)c2cccnc2n1-c1ccccc1`: the IC50 in test [1] came to 250 nM.

In the case of `[N-]=[N+]=Nc1cccc(-c2cc(Cn3cnc(I)c3)cc3cccnc23)c1`, the results for the IC50 (in the test listed under Homo sapiens; in test [1]) were 2000 nM and 0.4 nM, respectively. In the test listed under Cavia porcellus, the ED50 amounted to 0.3 mg/kg.

On to `c1ccc(-c2cc(Cn3ccnc3)cc3cccnc23)cc1`, for which, in test [1], the IC50 was 9 nM.

`COc1ccc([C@H](Cc2ccncc2)c2ccccc2)cc1OC1CCCC1` [CDP840]: the Ki in test [1] was 4 nM.

In general, IC50 refers to the midpoint of a concentration-inhibition curve. Broadly, the ED50 is the midpoint of the dose-response relation. The Ki is the dissociation constant of the complex between target and ligand, obtained from inhibition or displacement.
